Experimental data taken from ChEMBL document CHEMBL4043109, “Dual inhibitors of the human blood-brain barrier drug efflux transporters P-glycoprotein and ABCG2 based on the antiviral azidothymidine” (Bioorg Med Chem, 2017).
The source made the active and inactive calls. The rule behind the calls is not given here.

Tests used:
[1] = species on record: Homo sapiens; assay: Inhibition of P-gp in human MCF7/DX1 cells assessed as increase in calcein-AM accumulation at 500 uM incubated for 10 mins by flow cytometry; type: cell-based
Procedure, shortened: (§1)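 MCF-7/DX1 cells (125,000, in suspension) were incubated at 37 °C for 10 min in BME containing 0.5 μM calcein-AM (final) plus increasing compound concentrations, with DMSO held at 5%. GF120918 1 μM served as positive control. IC50 was taken from mean fluorescence; triplicate.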

[2] = biological target: T1, Broad substrate specificity ATP-binding cassette transporter ABCG2 (Homo sapiens, UniProt Q9UNQ0); assay: Inhibition of ABCG2 in human MCF7/FLV1000 cells assessed as increase in mitoxantrone accumulation at 400 uM incubated for 30 mins by flow cytometry; settings: 0.5 h
T1 sequence (Q9UNQ0 whole entry): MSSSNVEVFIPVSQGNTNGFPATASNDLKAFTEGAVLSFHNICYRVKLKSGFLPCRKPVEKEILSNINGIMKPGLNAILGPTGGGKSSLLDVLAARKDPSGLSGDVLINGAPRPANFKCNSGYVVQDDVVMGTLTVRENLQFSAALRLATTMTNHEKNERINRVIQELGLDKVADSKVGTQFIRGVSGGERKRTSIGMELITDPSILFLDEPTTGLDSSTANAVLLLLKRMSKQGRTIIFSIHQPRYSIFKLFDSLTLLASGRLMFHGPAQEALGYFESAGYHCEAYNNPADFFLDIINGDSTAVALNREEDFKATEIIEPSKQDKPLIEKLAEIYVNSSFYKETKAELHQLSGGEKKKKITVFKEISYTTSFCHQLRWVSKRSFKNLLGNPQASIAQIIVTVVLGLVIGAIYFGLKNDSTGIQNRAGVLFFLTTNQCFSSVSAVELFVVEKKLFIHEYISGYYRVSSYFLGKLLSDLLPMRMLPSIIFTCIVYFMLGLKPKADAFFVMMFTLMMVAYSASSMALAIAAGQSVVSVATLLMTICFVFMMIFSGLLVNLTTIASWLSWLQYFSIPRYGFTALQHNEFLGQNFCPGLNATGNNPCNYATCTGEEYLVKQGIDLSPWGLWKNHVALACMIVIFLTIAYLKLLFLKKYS

[3] = Inhibition of P-gp in human MCF7/DX1 cells assessed as increase in calcein-AM accumulation incubated for 10 mins by flow cytometry; type: cell-based; settings: MCF7/DX1, 10 min; procedure, shortened: as §1
[4] = Cytotoxicity in human MCF-7 FLV1000 cells assessed as cell viability at […] uM incubated for 24 hrs by MTT assay; type: cell-based; settings: read-out: Activity
[5] = Cytotoxicity in human MCF7/DX1 cells assessed as cell viability at 2 uM incubated for 24 hrs by MTT assay; type: cell-based; settings: read-out: Activity
Procedure, shortened: (§2)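 MTT viability assay on MCF-7/FLV1000 (ABCG2-overexpressing, grown with 1000 nM flavopiridol) and MCF-7/DX1 (P-gp-overexpressing, grown with 1 μM doxorubicin) cells. Cells were exposed for 24 h to increasing dimer concentrations. Viability is the absorbance of treated cells relative to untreated cells.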

[6] = Cytotoxicity in human MCF-7 FLV1000 cells assessed as cell viability at 40 uM incubated for 24 hrs by MTT assay; type: cell-based; settings: read-out: Activity; procedure, shortened: as §2
[7] = biological target: T1, Broad substrate specificity ATP-binding cassette transporter ABCG2; assay: Inhibition of ABCG2 in human MCF7/FLV1000 cells assessed as increase in mitoxantrone accumulation incubated for 30 mins by flow cytometry
[8] = species on record: Homo sapiens; assay: Inhibition of P-gp in human MCF7/DX1 cells assessed as increase in calcein-AM accumulation at 400 uM incubated for 10 mins by flow cytometry; type: cell-based; procedure, shortened: as §1
[9] = biological target: T1, Broad substrate specificity ATP-binding cassette transporter ABCG2; assay: Inhibition of ABCG2 in human MCF7/FLV1000 cells assessed as increase in mitoxantrone accumulation at 200 uM incubated for 30 mins by flow cytometry; settings: 0.5 h
[10] = biological target: ATP-dependent translocase ABCB1 (Homo sapiens, UniProt P08183); assay: Inhibition of human MDR1 expressed in Sf9 cell membranes assessed as reduction in [125I]-IAAP binding incubated for 20 mins under UV light irradiation and measured after 30 mins by densitometry based photo-affinity labeling assay
ATP-dependent translocase ABCB1, sequence (P08183 whole entry): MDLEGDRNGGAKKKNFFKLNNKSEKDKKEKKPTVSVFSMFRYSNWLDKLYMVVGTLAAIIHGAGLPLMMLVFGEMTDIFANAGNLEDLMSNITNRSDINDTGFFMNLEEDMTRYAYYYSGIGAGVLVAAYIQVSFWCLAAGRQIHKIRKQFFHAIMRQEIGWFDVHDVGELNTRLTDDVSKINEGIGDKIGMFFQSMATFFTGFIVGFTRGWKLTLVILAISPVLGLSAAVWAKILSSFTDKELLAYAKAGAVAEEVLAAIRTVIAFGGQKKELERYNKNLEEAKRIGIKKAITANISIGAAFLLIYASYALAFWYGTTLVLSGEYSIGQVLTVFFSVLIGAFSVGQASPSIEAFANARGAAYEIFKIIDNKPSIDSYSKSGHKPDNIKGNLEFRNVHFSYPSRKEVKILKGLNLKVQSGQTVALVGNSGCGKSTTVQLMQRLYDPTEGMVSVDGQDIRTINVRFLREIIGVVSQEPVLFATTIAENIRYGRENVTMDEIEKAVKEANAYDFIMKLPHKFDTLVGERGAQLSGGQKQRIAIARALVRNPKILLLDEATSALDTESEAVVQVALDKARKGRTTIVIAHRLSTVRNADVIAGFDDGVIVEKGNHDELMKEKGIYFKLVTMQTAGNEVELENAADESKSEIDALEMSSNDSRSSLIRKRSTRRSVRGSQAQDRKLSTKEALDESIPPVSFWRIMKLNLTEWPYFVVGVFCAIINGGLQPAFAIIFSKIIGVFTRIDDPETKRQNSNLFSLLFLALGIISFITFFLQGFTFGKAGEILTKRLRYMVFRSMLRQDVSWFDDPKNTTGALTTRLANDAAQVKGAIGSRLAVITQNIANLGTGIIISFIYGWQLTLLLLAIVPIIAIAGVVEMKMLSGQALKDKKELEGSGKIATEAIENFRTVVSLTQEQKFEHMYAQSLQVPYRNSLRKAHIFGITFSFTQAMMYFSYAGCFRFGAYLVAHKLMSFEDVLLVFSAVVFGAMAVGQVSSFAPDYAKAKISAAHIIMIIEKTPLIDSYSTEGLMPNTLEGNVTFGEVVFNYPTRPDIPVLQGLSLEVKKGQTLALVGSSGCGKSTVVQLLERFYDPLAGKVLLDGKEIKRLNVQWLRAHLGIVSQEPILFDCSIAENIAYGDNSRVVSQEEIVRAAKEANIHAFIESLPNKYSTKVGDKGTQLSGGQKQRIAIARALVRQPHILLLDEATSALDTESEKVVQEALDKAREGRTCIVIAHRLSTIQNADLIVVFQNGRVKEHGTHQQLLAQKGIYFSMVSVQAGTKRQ
Procedure, shortened: (§3)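 Crude Sf9 membranes, from baculovirus infection expressing P-gp (25 µg) or ABCG2 (40 µg), were preincubated 10 min at room temperature in the dark. Buffer was 50 mM Tris pH 7.5 with 1% aprotinin, 1 mM DTT and 2 mM AEBSF. Additions were compound (in DMSO) and [125I]-IAAP, ~2200 Ci/mmol. Controls were 2.5% DMSO and GF120918 (10 µM for P-gp, 20 µM for ABCG2). Samples were UV-irradiated at 365 nm for 20 min on ice, then held 30 min in Laemmli buffer. Bands were resolved on 7.5% SDS-PAGE, autoradiographed and quantified as % of DMSO control to give IC50.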

[11] = biological target: T1, Broad substrate specificity ATP-binding cassette transporter ABCG2; assay: Inhibition of human ABCG2 expressed in Sf9 cell membranes assessed as reduction in [125I]-IAAP binding incubated for 20 mins under UV light irradiation and measured after 30 mins by densitometry based photo-affinity labeling assay; procedure, shortened: as §3
[12] = Cytotoxicity in human MCF7/DX1 cells assessed as cell viability at 2.3 uM incubated for 24 hrs by MTT assay; type: cell-based; settings: read-out: Activity; procedure, shortened: as §2

Cc1cn([C@H]2C[C@H](N=[N+]=[N-])[C@@H](CO)O2)c(=O)[nH]c1=O [ZIDOVUDINE]
inhibition [1]: inactive | inhibition (INH) [2]: Not Active

Cc1cn([C@H]2C[C@H](N=[N+]=[N-])[C@@H](COC(=O)CCCCCCCCCCCCC(=O)OC[C@H]3O[C@@H](n4cc(C)c(=O)[nH]c4=O)C[C@@H]3N=[N+]=[N-])O2)c(=O)[nH]c1=O
IC50 [3]: 2 µM | viability at 24 h, 13.3 µM [4]: > 95% | viability at 24 h, 2 µM [5]: > 95% | viability at 24 h, 40 µM [6]: 60% | IC50 [7]: 13.3 µM

Cc1cn([C@H]2C[C@H](N=[N+]=[N-])[C@@H](COC(=O)CCC(=O)OC[C@H]3O[C@@H](n4cc(C)c(=O)[nH]c4=O)C[C@@H]3N=[N+]=[N-])O2)c(=O)[nH]c1=O
inhibition [8]: inactive | inhibition (INH) [9]: Not Active

Cc1cn([C@H]2C[C@H](N=[N+]=[N-])[C@@H](COC(=O)CCCCCCCCC(=O)OC[C@H]3O[C@@H](n4cc(C)c(=O)[nH]c4=O)C[C@@H]3N=[N+]=[N-])O2)c(=O)[nH]c1=O
IC50 [3]: 11.3 µM | IC50 [7]: 28.2 µM

Cc1cn([C@H]2C[C@H](N=[N+]=[N-])[C@@H](COC(=O)CCCCCCCCCCC(=O)OC[C@H]3O[C@@H](n4cc(C)c(=O)[nH]c4=O)C[C@@H]3N=[N+]=[N-])O2)c(=O)[nH]c1=O
IC50 [3]: 2.3 µM | IC50 [10]: 9.3 µM | inhibition (INH) ([10]; human, 20 min): Dose-dependent effect | IC50 [11]: 4.3 µM | inhibition (INH) ([11]; human, 20 min): Dose-dependent effect | viability at 24 h, 2.3 µM [12]: > 95% | viability at 24 h, 11.5 µM [4]: > 95% | IC50 [7]: 11.5 µM

Cc1cn([C@H]2C[C@H](N=[N+]=[N-])[C@@H](COC(=O)CCCCCC(=O)OC[C@H]3O[C@@H](n4cc(C)c(=O)[nH]c4=O)C[C@@H]3N=[N+]=[N-])O2)c(=O)[nH]c1=O
IC50 [3]: > 200 µM | inhibition (INH) [9]: Not Active
